The subject of data set [1] is NIH3T3. The experiment in a line: Cytotoxicity against mouse NIH/3T3 cells assessed as reduction in cell viability after 24 hrs by neutral red uptake assay. It is filed as cell-based. The following applies: NIH3T3, 24 h. Put shortly:
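NIH3T3 fibroblasts seeded at 5 x 10^4 per well and cultured 24 h at 37 °C, 5% CO2. DMSO-solubilized samples added at 8 to 160 µM for 24 h; medium as negative control. Neutral Red medium applied 3 h, dye desorbed in acetic acid/ethanol, absorbance read at 540 nm. Three experiments, six replicates per concentration; viability normalized to % control.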

Data set [2] in a line: Solubility of compound in pH 3 buffer at 250 uM measured after 24 hrs by HPLC/UV/DAD method. It is filed as physicochemical. The following applies: pH 3, 24 h. In short, it runs like this:
(§1)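 10 mM DMSO stock diluted to 250 µM (2.5% DMSO) in 50 mM acetic acid, pH 3.0, and shaken 24 h at 25 °C. For solubility, samples filtered, diluted 1:2, quantified by HPLC-UV at 254 nm against a standard. For stability, percent remaining taken as the 24 h peak area over the T0 peak area. Triplicate analyses averaged.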

Data set [3] in a line: Inhibition of HDAC1/2/3/8 in human U-937 cells assessed as increase in H3K9/14 acetylation at 10 uM measured after 12 to 24 hrs by Western blot analysis. The following applies: u-937, 10 µM, time 12-24 hrs. It is filed as cell-based. In short, it runs like this: (§2)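 HCT-116 or U937 cells treated at 10 µM for 12 and 24 h. […] Western blot used 40 µg total protein or 5 µg acid-extracted histone. Blots probed for cleaved PARP, acetylated tubulin, H3K9/14ac and Hsp90(AcLys294), normalized to GAPDH or H4. Compared with control cells by one-way ANOVA and Dunnett's test.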

Data set [4] can be described thus: Inhibition of HDAC1/2/3/8 in human HCT-116 cells assessed as increase in H3K9/14 acetylation at 10 uM measured after 12 to 24 hrs by Western blot analysis relative to control. It is filed as cell-based. The following applies: hct-116, 10 µM, time 12-24 hrs. Put shortly: as §2
The test system of data set [5] is U-937. The experiment in a line: Induction of apoptosis in human U-937 cells assessed as increase in PARP cleavage at 10 uM measured after 24 hrs by Western blot analysis. It is filed as functional, cell-based. Put shortly: as §2
Data set [6] deals with HCT-116. The data set can be described thus: Cytotoxicity against human HCT-116 cells assessed as cell viability measured after 48 hrs by MTT assay relative to control. It is filed as functional. Put shortly: (§3)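 HCT-116 cells grown in DMEM with 10% FBS, 2 mM L-glutamine and antibiotics. 2.5×10^4 cells/well treated in triplicate at 50, 25, 10, 5 and 1 µM for 12, 24 or 48 h. Then MTT 0.5 mg/ml for 3 h, supernatant removed, formazan dissolved in isopropanol, absorbance read at 570 nm. IC50 derived from the concentration series.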

Data set [7] deals with T1, Protein deacetylase HDAC6 (Homo sapiens) (UniProt Q9UBN7).
T1 sequence (whole entry): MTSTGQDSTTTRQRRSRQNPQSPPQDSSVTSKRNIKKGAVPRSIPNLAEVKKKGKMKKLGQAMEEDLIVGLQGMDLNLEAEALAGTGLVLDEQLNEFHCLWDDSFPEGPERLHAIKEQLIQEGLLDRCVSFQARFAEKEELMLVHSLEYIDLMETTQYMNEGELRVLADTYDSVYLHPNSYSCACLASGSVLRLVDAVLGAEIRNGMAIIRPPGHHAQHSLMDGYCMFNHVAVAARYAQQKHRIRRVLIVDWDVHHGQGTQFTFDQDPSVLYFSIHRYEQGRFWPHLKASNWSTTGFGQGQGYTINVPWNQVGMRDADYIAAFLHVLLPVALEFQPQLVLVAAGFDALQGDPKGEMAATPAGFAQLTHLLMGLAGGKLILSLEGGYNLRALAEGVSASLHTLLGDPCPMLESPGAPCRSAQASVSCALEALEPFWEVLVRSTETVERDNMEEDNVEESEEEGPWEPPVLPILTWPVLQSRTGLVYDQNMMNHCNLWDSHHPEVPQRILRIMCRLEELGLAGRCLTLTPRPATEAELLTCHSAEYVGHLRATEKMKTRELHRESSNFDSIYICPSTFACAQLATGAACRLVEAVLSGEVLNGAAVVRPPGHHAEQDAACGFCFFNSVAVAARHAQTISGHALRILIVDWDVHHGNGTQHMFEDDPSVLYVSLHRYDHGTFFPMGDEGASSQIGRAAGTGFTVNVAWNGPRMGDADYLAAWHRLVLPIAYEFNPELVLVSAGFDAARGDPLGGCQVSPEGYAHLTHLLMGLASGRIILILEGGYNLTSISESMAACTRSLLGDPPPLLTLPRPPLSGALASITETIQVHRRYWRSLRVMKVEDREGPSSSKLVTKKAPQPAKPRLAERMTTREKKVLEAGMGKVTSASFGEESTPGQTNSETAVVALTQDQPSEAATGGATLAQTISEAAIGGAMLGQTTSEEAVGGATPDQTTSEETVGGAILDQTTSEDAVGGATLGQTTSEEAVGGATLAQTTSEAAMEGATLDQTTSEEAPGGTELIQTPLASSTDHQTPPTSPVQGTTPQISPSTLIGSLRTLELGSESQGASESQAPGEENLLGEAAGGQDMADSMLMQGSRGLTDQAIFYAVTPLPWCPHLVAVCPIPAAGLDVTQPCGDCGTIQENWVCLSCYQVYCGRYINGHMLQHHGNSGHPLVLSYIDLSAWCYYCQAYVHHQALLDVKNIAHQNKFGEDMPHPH
The data set can be described thus: Inhibition of HDAC6 in human HCT-116 cells assessed as increase in Hsp90(AcLys294) acetylation at 10 uM measured after 12 to 24 hrs by Western blot analysis. It is filed as cell-based. The settings on record: time 12-24 hrs. In short, it runs like this:
as §2

Data set [8] has as its target T1, Protein deacetylase HDAC6 (Homo sapiens). The data set can be described thus: Inhibition of HDAC6 in human HCT-116 cells assessed as increase in alpha-tubulin acetylation at 10 uM measured after 12 to 24 hrs by Western blot analysis relative to control. The settings on record: time 12-24 hrs. It is filed as cell-based. Put shortly:
as §2

The nature of data set [9]: Stability of compound in pH 3 buffer assessed as parent compound remaining at 250 uM measured after 24 hrs by HPLC/UV/DAD method. The settings on record: read-out: Stabilty. It is filed as physicochemical. Put shortly:
as §1

Data set [10] addresses T2, Histone deacetylase 8 (Homo sapiens, UniProt Q9BY41).
T2 sequence (Q9BY41 whole entry): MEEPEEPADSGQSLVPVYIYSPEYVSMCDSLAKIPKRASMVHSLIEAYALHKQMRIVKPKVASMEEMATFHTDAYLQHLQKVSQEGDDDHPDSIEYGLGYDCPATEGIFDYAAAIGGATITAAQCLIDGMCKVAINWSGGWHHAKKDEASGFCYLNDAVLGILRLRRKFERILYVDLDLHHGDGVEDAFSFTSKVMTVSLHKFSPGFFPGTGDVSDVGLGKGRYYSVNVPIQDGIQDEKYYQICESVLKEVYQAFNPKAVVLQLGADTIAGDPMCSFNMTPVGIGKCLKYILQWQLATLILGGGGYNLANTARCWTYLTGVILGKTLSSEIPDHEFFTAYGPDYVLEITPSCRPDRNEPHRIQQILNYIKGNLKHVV
The experiment in a line: Inhibition of recombinant human HDAC8 using Fluor-de-Lys as substrate measured after 1 hr by fluorescence assay.

Data set [11] has as its system HCT-116. The data set can be described thus: Cytotoxicity against human HCT-116 cells assessed as reduction in cell viability measured after 24 hrs by MTT assay. It is filed as functional, cell-based. The settings on record: HCT-116, 24 h. Put shortly:
as §3

Activity calls are given as the source filed them. No cut-off for these calls is given here.

Consider `CCN(CC)Cc1ccc(Cn2c(=O)c(OCc3ccc(C(=O)NO)cc3)c(-c3cccnc3)c3ccccc32)cc1`, for which the IC50 was determined as 90 µM in data set [1], 0.49 µM in data set [10] and 25.7 µM in data set [11]. Besides, the solubility result in [2] is recorded as “Soluble”. Besides, in data set [3], the “inhibition (INH)” value is “Active”. Besides, the “fold change (FC)” value in data set [4] was greater than 6; in [8], greater than 9. The outcome in data set [5] was Active. In addition, the Activity in data set [6] is recorded as 10%. In [7], the inhibition entry is “Active”. In addition, the remaining at 24 h, 250 µM in data set [9] was greater than 95%. Moreover, the Kapp in data set [10] (human, 1 h) is 0.4 µM.
